These results are taken from ChEMBL document CHEMBL1165904, “Design, synthesis and 3D-QSAR of beta-carboline derivatives as potent antitumor agents” (Eur J Med Chem, 2010).

Structures are written as SMILES.

Common to all, as to assay type: functional, cell-based
In one experiment the test system is HeLa. As to the kind of experiment: Cytotoxicity against human HeLa cells by MTT assay. The procedure, abridged: (§1)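 Tumour cells cultured in RPMI-1640 with 10% (v/v) fetal calf serum plus penicillin and streptomycin, at 37 °C, humidified 5% CO2. Compounds from DMSO stocks; final DMSO in medium 2% (v/v) or lower. Assay in 96-well microtitre cultures with MTT staining. IC50 taken as concentration causing 50% growth inhibition relative to untreated cells.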
On the technique in general: Formazan colour is commonly taken as a measure of viable cells.

In a further experiment the test system is MCF7. As to the kind of experiment: Cytotoxicity against human MCF7 cells by MTT assay. Put shortly:
as §1

In the next experiment the test system is HepG2. In words: Cytotoxicity against human HepG2 cells by MTT assay. Put shortly:
as §1

A further experiment deals with BGC-823. In words: Cytotoxicity against human BGC823 cells by MTT assay. The procedure, abridged: as §1
In a further experiment the test system is Bel-7402. In words: Cytotoxicity against human Bel7402 cells by MTT assay. Put shortly:
as §1

For the compound `CCCCOc1ccc2c3ccnc(C)c3n(CC(C)C)c2c1`, the IC50 in the experiment with HeLa is 20.8 µM; in the experiment with MCF7, 7.2 µM; in the experiment on HepG2 (read-out: IC50), 12.1 µM; with HepG2 (read-out: pIC50 (converted)), 12 µM; in the experiment on BGC-823, 12.1 µM; with Bel-7402, 42.5 µM.

With `Cc1nccc2c3ccc(OCc4ccccc4)cc3n(CC(C)C)c12`, the IC50 in the experiment on HeLa was 50.5 µM; in the experiment on MCF7, 54.1 µM; in the experiment on HepG2 (read-out: IC50) it was 22.2 µM; in the experiment with HepG2 (read-out: pIC50 (converted)), 22.4 µM; in the experiment with BGC-823 it was 36 µM; in the experiment on Bel-7402, 26.8 µM.

As to `Cc1nccc2c3ccc(OC(C)C)cc3n(CCCc3ccccc3)c12`, the IC50 is 48.6 µM with HeLa; 45.3 µM with MCF7; 14.6 µM in the experiment with HepG2 (read-out: IC50); 14.5 µM in the experiment on HepG2 (read-out: pIC50 (converted)); 16.3 µM with BGC-823; 36.2 µM in the experiment on Bel-7402.

In the case of `CCn1c2cc(OCc3c(F)c(F)c(F)c(F)c3F)ccc2c2cc[n+](Cc3ccccc3)c(C)c21`, the IC50 was 0.93 µM in the experiment with HeLa; 5.7 µM in the experiment with MCF7; 1.6 µM in the experiment on HepG2 (read-out: IC50); 1.58 µM with HepG2 (read-out: pIC50 (converted)); 4.6 µM with BGC-823; 4 µM with Bel-7402.

As for `CCCCOc1ccc2c3cc[n+](Cc4ccccc4)c(C)c3n(CC(C)C)c2c1`, the IC50 is 2.6 µM in the experiment with HeLa; 5.3 µM in the experiment on MCF7; 1.8 µM with HepG2 (read-out: IC50); 1.82 µM in the experiment on HepG2 (read-out: pIC50 (converted)); 6.8 µM in the experiment with BGC-823; 5.3 µM in the experiment with Bel-7402.

Regarding `Cc1c2c(cc[n+]1Cc1ccccc1)c1ccc(OCc3ccccc3)cc1n2CC(C)C`, the IC50 with HeLa is 12.4 µM; with MCF7, 3.9 µM; in the experiment on HepG2 (read-out: IC50) it was 1.9 µM; with HepG2 (read-out: pIC50 (converted)), 1.91 µM; in the experiment on BGC-823, 5.2 µM; with Bel-7402, 5 µM.

Take `Cc1nccc2c3ccc(OCc4ccccc4)cc3n(CCCc3ccccc3)c12`: the IC50 with HeLa was 72.6 µM; with MCF7 it was 63.3 µM; in the experiment on HepG2 (read-out: IC50) it was 15.7 µM; in the experiment with HepG2 (read-out: pIC50 (converted)), 15.8 µM; with BGC-823, 19.5 µM; in the experiment on Bel-7402, 29.4 µM.

On to `Cc1nccc2c3ccc(OCc4c(F)c(F)c(F)c(F)c4F)cc3n(CCCc3ccccc3)c12`, for which the IC50 in the experiment with HeLa was 73.5 µM; with MCF7, 38.7 µM; in the experiment with HepG2 (read-out: IC50) it was 147 µM; in the experiment with HepG2 (read-out: pIC50 (converted)), 148 µM; in the experiment on BGC-823, 7.88 µM; with Bel-7402 it was 18.6 µM.

On to `CCCCCCCCOc1ccc2c3cc[n+](Cc4ccccc4)c(C)c3n(CCCc3ccccc3)c2c1`, for which the IC50 was 2.2 µM with HeLa; 5.3 µM in the experiment on MCF7; 3.9 µM in the experiment with HepG2 (read-out: IC50); 3.89 µM in the experiment with HepG2 (read-out: pIC50 (converted)); 3.9 µM with BGC-823; 2 µM with Bel-7402.

With `CCOc1ccc2c3cc[n+](Cc4ccccc4)c(C)c3n(CC)c2c1`, the IC50 in the experiment on HeLa is 2.2 µM; in the experiment with MCF7 it was 8.1 µM; in the experiment with HepG2 (read-out: IC50), 14.3 µM; with HepG2 (read-out: pIC50 (converted)), 14.5 µM; with BGC-823, 9.2 µM; in the experiment with Bel-7402 it was 12.6 µM.

Regarding `CCCCCCCCOc1ccc2c3ccnc(C)c3n(CCCc3ccccc3)c2c1`, the IC50 was 69.6 µM with HeLa; 45.9 µM in the experiment with MCF7; 105 µM with HepG2 (read-out: IC50); 105 µM in the experiment with HepG2 (read-out: pIC50 (converted)); 17.4 µM in the experiment with BGC-823; 21.8 µM with Bel-7402.
